# Tests used:
# [1] = target: Cyclin-dependent kinase 2/cyclin A (Homo sapiens, UniProt P24941); test: Inhibition of recombinant CDK2/Cyclin A using RbinG as substrate after 2 hrs by luminescence assay; type: protein-complex assay
# [2] = target: Non-receptor tyrosine-protein kinase TYK2 (Homo sapiens, UniProt P29597); test: Inhibition of recombinant TYK2
# [3] = target: Tyrosine-protein kinase JAK1 (Homo sapiens, UniProt P23458); test: Inhibition of recombinant JAK1 using Poly (Glu,Ala,Tyr) as substrate after 2 hrs by luminescence assay
# Method in brief: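 Luciferase-coupled ATP-depletion luminescence assay in 50 mM Hepes pH 7.5 with MgCl₂, MnCl₂, BGP, DTT and orthovanadate, 2 h at room temperature. Conditions per target: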
# [4] = target: Tyrosine-protein kinase JAK2 (Homo sapiens, UniProt O60674); test: Inhibition of recombinant JAK2 using Poly (Glu,Ala,Tyr) as substrate after 2 hrs by luminescence assay
# [5] = target: T1, Tyrosine-protein kinase JAK3 (Homo sapiens, UniProt P52333); test: Inhibition of recombinant JAK3 using Poly (Glu,Ala,Tyr) as substrate after 2 hrs by luminescence assay
# T1 sequence (P52333 whole entry): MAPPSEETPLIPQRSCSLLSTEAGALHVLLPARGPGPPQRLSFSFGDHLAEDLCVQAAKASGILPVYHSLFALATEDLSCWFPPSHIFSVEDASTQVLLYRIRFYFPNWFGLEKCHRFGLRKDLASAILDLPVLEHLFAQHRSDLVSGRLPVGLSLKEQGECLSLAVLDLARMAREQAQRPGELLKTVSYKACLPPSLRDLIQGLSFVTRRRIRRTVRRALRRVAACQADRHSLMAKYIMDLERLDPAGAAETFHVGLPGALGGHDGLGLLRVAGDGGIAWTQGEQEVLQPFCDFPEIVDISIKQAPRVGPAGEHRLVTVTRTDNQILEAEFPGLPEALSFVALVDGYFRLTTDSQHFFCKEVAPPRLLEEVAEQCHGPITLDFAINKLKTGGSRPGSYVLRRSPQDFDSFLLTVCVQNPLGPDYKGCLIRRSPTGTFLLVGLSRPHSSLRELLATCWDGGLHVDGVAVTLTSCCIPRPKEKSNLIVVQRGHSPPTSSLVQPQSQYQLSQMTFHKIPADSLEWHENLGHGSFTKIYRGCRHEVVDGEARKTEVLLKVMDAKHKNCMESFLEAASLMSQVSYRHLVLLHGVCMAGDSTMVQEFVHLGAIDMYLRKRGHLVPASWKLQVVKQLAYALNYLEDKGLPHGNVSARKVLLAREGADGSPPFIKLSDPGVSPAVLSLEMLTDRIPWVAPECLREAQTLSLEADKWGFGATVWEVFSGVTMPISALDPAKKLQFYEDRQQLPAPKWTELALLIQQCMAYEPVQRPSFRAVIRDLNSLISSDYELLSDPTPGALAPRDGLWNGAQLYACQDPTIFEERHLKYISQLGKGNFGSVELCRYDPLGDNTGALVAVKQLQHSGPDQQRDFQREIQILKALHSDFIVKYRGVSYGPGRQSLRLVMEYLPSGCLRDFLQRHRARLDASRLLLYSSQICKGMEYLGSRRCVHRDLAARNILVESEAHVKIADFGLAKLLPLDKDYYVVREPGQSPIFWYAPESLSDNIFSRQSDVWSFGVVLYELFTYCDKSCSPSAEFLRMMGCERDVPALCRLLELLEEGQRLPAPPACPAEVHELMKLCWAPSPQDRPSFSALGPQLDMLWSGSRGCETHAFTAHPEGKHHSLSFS
# [6] = target: T2, Receptor-type tyrosine-protein kinase FLT3 (Homo sapiens, UniProt P36888); test: Inhibition of recombinant FLT3 using Poly (Glu,Tyr) as substrate after 2 hrs by luminescence assay
# T2 sequence (P36888 whole entry): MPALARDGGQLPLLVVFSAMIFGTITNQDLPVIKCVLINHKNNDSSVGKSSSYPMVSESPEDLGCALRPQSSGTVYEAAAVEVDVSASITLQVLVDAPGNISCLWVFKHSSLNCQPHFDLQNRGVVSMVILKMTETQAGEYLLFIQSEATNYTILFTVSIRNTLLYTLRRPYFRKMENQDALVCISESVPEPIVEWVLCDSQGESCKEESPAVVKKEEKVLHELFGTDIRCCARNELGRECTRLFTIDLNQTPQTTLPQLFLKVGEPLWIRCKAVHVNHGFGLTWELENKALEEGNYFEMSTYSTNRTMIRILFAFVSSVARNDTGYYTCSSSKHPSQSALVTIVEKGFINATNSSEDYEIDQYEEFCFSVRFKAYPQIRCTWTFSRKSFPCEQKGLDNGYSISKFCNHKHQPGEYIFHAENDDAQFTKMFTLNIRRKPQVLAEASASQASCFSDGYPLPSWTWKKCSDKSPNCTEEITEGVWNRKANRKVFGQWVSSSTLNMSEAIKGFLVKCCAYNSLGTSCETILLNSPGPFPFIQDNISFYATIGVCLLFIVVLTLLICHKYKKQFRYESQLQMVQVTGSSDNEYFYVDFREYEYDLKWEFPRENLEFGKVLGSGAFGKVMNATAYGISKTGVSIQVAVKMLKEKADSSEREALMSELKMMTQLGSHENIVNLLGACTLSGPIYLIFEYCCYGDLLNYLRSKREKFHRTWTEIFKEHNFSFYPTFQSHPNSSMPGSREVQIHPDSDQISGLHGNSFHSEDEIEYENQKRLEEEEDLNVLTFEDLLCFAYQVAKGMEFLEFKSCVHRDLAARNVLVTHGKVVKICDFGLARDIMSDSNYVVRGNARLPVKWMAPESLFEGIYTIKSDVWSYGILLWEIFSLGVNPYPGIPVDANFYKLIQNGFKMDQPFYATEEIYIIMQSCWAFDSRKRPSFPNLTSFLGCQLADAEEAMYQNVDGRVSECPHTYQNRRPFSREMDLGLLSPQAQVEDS
# physchem = settings: phosphate buffer saline, pH 7
# Sequence of Non-receptor tyrosine-protein kinase TYK2 (P29597 whole entry): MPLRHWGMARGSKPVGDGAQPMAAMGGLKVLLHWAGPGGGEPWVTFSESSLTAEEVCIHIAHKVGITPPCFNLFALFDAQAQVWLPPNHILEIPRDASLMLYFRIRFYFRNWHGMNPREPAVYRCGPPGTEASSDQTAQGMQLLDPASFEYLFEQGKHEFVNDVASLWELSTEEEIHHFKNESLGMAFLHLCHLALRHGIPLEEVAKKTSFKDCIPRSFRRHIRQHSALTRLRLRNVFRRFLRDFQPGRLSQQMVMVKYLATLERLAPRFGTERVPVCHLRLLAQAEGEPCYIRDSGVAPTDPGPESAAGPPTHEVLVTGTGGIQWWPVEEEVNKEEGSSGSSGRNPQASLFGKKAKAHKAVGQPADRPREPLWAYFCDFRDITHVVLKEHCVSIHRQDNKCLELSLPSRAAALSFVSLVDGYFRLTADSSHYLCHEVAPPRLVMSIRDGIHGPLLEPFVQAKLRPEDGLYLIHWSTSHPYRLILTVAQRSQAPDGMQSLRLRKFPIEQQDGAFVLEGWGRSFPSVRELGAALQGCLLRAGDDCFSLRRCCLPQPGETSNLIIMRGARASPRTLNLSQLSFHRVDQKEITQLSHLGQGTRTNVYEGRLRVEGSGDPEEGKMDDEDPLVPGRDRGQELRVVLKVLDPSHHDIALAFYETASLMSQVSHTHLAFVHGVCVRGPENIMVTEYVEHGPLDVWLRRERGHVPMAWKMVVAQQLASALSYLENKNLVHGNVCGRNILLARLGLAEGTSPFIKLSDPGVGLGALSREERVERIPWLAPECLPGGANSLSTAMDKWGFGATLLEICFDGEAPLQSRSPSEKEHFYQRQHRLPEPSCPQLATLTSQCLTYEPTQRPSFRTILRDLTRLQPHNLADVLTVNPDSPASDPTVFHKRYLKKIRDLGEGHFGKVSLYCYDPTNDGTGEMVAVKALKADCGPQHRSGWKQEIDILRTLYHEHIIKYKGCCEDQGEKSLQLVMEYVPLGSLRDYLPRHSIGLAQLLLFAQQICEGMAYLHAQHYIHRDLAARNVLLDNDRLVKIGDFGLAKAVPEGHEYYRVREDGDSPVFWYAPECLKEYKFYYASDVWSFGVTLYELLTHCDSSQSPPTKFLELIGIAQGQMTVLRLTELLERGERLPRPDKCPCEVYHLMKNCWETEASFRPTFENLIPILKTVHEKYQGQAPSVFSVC
# Sequence of Tyrosine-protein kinase JAK2 (O60674 whole entry): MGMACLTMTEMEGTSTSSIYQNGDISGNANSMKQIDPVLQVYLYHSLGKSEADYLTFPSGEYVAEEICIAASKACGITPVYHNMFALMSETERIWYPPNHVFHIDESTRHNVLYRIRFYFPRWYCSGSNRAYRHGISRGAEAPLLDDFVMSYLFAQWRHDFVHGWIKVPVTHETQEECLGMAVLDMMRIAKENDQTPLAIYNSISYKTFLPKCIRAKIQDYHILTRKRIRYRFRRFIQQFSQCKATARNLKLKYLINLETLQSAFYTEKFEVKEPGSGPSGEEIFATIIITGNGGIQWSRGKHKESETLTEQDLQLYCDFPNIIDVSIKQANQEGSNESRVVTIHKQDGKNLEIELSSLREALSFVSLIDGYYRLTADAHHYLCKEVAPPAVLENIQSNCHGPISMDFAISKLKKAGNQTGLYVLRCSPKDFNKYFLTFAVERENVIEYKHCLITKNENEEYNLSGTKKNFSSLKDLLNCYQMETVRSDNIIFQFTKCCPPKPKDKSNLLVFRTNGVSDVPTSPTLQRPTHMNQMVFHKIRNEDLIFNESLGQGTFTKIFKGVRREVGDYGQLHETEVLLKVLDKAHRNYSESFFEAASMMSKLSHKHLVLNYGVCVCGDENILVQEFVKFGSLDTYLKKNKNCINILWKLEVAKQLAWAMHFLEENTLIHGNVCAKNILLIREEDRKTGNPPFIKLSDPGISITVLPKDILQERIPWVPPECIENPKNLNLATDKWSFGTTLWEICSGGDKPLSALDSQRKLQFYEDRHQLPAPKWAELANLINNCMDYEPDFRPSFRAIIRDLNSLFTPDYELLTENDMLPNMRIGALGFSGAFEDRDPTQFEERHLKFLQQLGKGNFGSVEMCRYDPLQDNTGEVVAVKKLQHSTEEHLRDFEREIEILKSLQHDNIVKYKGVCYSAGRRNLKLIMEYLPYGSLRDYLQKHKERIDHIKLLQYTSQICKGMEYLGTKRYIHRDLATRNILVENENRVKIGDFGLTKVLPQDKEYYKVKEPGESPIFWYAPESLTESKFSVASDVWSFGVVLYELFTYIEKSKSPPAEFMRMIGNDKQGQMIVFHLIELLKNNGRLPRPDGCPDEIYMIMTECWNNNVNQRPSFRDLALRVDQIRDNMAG
# Sequence of Tyrosine-protein kinase JAK1 (P23458 whole entry): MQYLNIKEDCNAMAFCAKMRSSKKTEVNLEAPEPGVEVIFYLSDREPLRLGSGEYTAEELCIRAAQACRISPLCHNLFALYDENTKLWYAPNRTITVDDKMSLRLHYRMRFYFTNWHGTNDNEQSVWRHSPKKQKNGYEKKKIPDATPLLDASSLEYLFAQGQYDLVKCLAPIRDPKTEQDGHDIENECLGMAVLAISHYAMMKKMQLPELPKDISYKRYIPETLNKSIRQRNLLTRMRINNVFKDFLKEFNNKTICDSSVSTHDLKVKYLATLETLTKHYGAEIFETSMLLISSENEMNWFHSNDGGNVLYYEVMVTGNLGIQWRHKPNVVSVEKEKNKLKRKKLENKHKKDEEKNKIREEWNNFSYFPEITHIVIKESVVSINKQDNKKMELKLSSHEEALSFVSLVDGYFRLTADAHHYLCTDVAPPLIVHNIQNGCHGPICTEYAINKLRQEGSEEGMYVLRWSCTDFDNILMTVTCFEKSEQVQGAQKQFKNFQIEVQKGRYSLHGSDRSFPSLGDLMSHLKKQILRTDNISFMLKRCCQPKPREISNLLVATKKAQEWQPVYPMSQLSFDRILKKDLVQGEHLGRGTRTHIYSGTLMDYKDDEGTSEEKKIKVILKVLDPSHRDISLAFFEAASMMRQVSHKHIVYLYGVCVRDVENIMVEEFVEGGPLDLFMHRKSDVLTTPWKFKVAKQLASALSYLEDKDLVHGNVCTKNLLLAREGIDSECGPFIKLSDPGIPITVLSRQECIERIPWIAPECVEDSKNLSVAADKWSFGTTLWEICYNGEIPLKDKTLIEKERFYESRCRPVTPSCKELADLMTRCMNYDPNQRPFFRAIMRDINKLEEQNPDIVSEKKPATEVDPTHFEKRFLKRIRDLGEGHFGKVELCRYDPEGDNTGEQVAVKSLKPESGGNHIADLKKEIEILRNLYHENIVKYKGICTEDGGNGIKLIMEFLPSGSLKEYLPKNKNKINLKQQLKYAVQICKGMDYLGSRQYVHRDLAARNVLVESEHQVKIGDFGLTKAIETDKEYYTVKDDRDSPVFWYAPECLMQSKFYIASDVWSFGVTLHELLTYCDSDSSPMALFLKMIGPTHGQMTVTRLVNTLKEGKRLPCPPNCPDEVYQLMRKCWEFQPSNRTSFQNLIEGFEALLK
SMILES,IC50 [1] [nM],IC50 [2] [nM],IC50 [3] [nM],IC50 [4] [nM],IC50 [5] [nM],IC50 [6] [nM],solubility (physchem) [µg/mL]
COc1ccc2cc1-c1ccnc(n1)Nc1ccc(OCCN3CCCC3)c(c1)COCC=CCOC2,> 10000,620,4900,330,7200,12,–
C1=CCCOc2cccc(c2)-c2ccnc(n2)Nc2cccc(c2)OCC1,> 10000,5200,> 10000,1200,> 10000,1100,–
OCCN1CCN(c2ccc3cc2COCC=CCOCc2cccc(c2)-c2ccnc(n2)N3)CC1,3700,160,3100,84,2500,70,150
O=C1CCN(CCOc2ccc3cc2COCC=CCOCc2cccc(c2)-c2ccnc(n2)N3)C1 (mixture of isomers),5800,140,940,22,380,67,–
C1=CCOCc2cccc(c2)-c2ccnc(n2)Nc2cc(cc(OCCN3CCCC3)c2)COC1 (mixture of isomers),570,80,2100,48,830,22,145
C1=CCOCc2cccc(c2)-c2ccnc(n2)Nc2cc(cc(OCCN3CCOCC3)c2)COC1 (mixture of isomers),2700,81,2400,96,3300,19,40
Nc1cc2cc(c1)Nc1nccc(n1)-c1cccc(c1)COCC=CCOC2 (mixture of isomers),240,–,–,35,–,52,25
CCN(CC)CCC(=O)Nc1cc2cc(c1)Nc1nccc(n1)-c1cccc(c1)COCC=CCOC2 (mixture of isomers),400,18,1900,44,390,78,–
COc1cc2cc(c1OCCN1CCCC1)COCC=CCOCc1cccc(c1)-c1ccnc(n1)N2 (mixture of isomers),3400,170,1700,36,–,6,154
Fc1cnc2nc1-c1cccc(c1)COCC=CCOCc1cc(ccc1OCCN1CCCC1)N2 (mixture of isomers),1550,140,830,17,1000,15,–
Fc1cc2cc(c1)-c1ccnc(n1)Nc1ccc(OCCN3CCCC3)c(c1)COCC=CCOC2 (mixture of isomers),2000,36,380,24,–,8,2.61
Fc1ccc2cc1COCC=CCOCc1cc(ccc1OCCN1CCCC1)Nc1nccc-2n1 (mixture of isomers),3250,–,4600,25,720,40,–
C1=CCOc2cccc(c2)Nc2nccc(n2)-c2cccc(c2)OCC1 (mixture of isomers),330,70,> 10000,230,> 10000,880,< 10
COc1ccc2cc1COCC=CCCOc1cccc(c1)-c1ccnc(n1)N2 (mixture of isomers),> 10000,150,3000,130,–,310,–
COc1ccc2cc1COCC=CCOc1cccc(c1)-c1ccnc(n1)N2 (mixture of isomers),360,120,5800,260,–,78,< 10
COc1ccc2cc1COCC=CCOCc1cccc(c1)-c1ccnc(n1)N2 (mixture of isomers),860,210,1900,70,1200,190,–
Oc1ccc2cc1COCC=CCOCc1cccc(c1)-c1ccnc(n1)N2 (mixture of isomers),210,170,400,53,1100,170,–
C1=CCOCc2cc(ccc2N2CCOCC2)Nc2nccc(n2)-c2cccc(c2)COC1 (mixture of isomers),> 10000,160,8700,60,–,32,–
C1=CCOCc2cc(ccc2N2CCNCC2)Nc2nccc(n2)-c2cccc(c2)COC1 (mixture of isomers),3400,140,2500,83,1600,49,8.79
CN1CCN(c2ccc3cc2COCC=CCOCc2cccc(c2)-c2ccnc(n2)N3)CC1 (mixture of isomers),> 10000,190,3600,41,–,30,26.4
CC(=O)N1CCN(c2ccc3cc2COCC=CCOCc2cccc(c2)-c2ccnc(n2)N3)CC1 (mixture of isomers),6200,110,2800,120,6000,38,–
CCS(=O)(=O)N1CCN(c2ccc3cc2COCC=CCOCc2cccc(c2)-c2ccnc(n2)N3)CC1 (mixture of isomers),> 10000,140,> 10000,150,> 10000,150,–
CN(C)CCN(C)c1ccc2cc1COCC=CCOCc1cccc(c1)-c1ccnc(n1)N2 (mixture of isomers),88,71,3600,77,–,31,171
ClCCOc1ccc2cc1COCC=CCOCc1cccc(c1)-c1ccnc(n1)N2 (mixture of isomers),> 10000,470,> 10000,220,> 10000,76,–
O=C1CCCN1CCOc1ccc2cc1COCC=CCOCc1cccc(c1)-c1ccnc(n1)N2 (mixture of isomers),9400,180,1300,22,500,140,–

# From ChEMBL document CHEMBL2176955, “Discovery of the macrocycle 11-(2-pyrrolidin-1-yl-ethoxy)-14,19-dioxa-5,7,26-triaza-tetracyclo[19.3.1.1(2,6).1(8,12)]heptacosa-1(25),2(26),3,5,8,10,12(27),16,21,23-decaene (SB1518), a potent Janus kinase 2/fms-like tyrosine kinase-3 (JAK2/FLT3) inhibitor for the treatment of myelofibrosis and …” (J Med Chem, 2011)
